Assay [1] relates to MDA-MB-231. Nature of the assay: Cytotoxicity against human MDA-MB-231 cells at 10 to 30 uM after 48 hrs by MTT assay. It counts as functional, cell-based. Background: Tetrazolium assays rely on reduction of a dye to a coloured formazan, in cell work by metabolically active cells.
For assay [2], the system named is MDA-MB-231. Nature of the assay: Inhibition of human MDA-MB-231 cell adhesion to fibronectin at 10 to 30 uM after 48 hrs by crystal violet staining-based spectrophotometric analysis relative to control. It counts as functional. Put shortly:
(§1)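 Cells pretreated 48 h with compound, trypsinized, and resuspended at 2 × 10^5 cells/mL in DMEM with 0.1% BSA. Added to wells coated overnight at 4 °C with fibronectin or collagen IV ([…] as printed), then blocked with 0.1% BSA. Adhesion 60 min at 37 °C. Adherent cells fixed in 10% formaldehyde and stained with 0.05% crystal violet. Dye extracted, A595 read. Reported as percent of untreated control, triplicate.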

Assay [3] concerns MDA-MB-231. In words: Inhibition of human MDA-MB-231 cell invasion at 20 to 30 uM after 24 hrs by Transwell assay. It counts as functional, cell-based. The essentials: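 Transwell inserts with 8 µm pores precoated with Matrigel. Cells seeded at 8 × 10^4 cells/mL in serum-free medium with compound or DMSO, 24 h. Lower wells hold 5% FBS-containing medium as chemoattractant. Invaded cells fixed and stained, then counted in three random fields. Run in triplicate, expressed as percent of untreated control.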

The test system of assay [4] is MDA-MB-231. In words: Antimigratory activity against human MDA-MB-231 cells at 25 uM after 24 hrs by scratch wound healing assay. It counts as functional, cell-based. The essentials:
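Cells grown overnight at 37 °C to a confluent monolayer in duplicate wells, then scratched with a pipette tip. Migration into the wound photographed at 0 and 24 h at 100× magnification.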

Assay [5] deals with MDA-MB-231. In words: Inhibition of human MDA-MB-231 cell adhesion to collagen 4 after 48 hrs by crystal violet staining-based spectrophotometric analysis. In kind it is functional. Put shortly:
as §1

Assay [6] has as its system MDA-MB-231. Nature of the assay: Inhibition of human MDA-MB-231 cell adhesion to fibronectin after 48 hrs by crystal violet staining-based spectrophotometric analysis. In kind it is functional. Put shortly: as §1
In assay [7] the test system is MDA-MB-231. In words: Antimigratory activity against human MDA-MB-231 cells after overnight incubation by Boyden chamber assay. It counts as functional, cell-based. Put shortly: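 Boyden chamber (8 µm polycarbonate membrane coated with Matrigel, […] as printed). Cells trypsinized into serum-free medium at 2.5 × 10^5 cells/mL containing test agent, placed in upper chamber. Lower chamber holds medium with 5% FBS as chemoattractant. Overnight at 37 °C. Transmigrated cells fixed in methanol, Giemsa-stained, counted in three random fields. IC50 is the mean of three independent experiments.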

Assay [8] deals with MDA-MB-231. Nature of the assay: Effect on paxillin expression level in human MDA-MB-231 cells after 24 hrs by Western blotting analysis. It counts as functional, cell-based. The essentials:
(§2)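 Cells treated 24 h with the indicated concentrations. Lysates immunoblotted with antibodies to total FAK, phospho-FAK (Y397), total paxillin and Rac1, with β-actin as internal control. Bands detected by enhanced chemiluminescence.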
In general terms: In western blotting, separated proteins are transferred to a membrane and probed.

Assay [9] relates to MDA-MB-231. In words: Effect on RAC1 expression level in human MDA-MB-231 cells at 10 to 30 uM after 24 hrs by Western blotting analysis. It counts as functional, cell-based. Put shortly: as §2
Assay [10] deals with Focal adhesion kinase 1 (Homo sapiens) (UniProt Q05397). In words: Inhibition of FAK phosphorylation at Tyr397 in human MDA-MB-231 cells after 24 hrs by Western blotting analysis. It counts as cell-based. The essentials:
as §2

Assay [11] has as its system MDA-MB-231. Nature of the assay: Effect on FAK expression level in human MDA-MB-231 cells at 10 to 30 uM after 24 hrs by Western blotting analysis. In kind it is functional, cell-based. The essentials:
as §2

Assay [12] deals with MDA-MB-231. Nature of the assay: Inhibition of human MDA-MB-231 cell adhesion to fibronectin at 30 uM after 48 hrs by crystal violet staining-based spectrophotometric analysis relative to control. In kind it is functional. The following applies: MDA-MB-231, 48 h. Put shortly: as §1
In assay [13] the test system is MDA-MB-231. In words: Inhibition of human MDA-MB-231 cell adhesion to fibronectin at 10 uM after 48 hrs by crystal violet staining-based spectrophotometric analysis relative to control. In kind it is functional. The following applies: MDA-MB-231, 48 h. Put shortly: as §1
For assay [14], the system named is MDA-MB-231. In words: Inhibition of human MDA-MB-231 cell adhesion to fibronectin at 20 uM after 48 hrs by crystal violet staining-based spectrophotometric analysis relative to control. In kind it is functional. The following applies: MDA-MB-231, 48 h. The essentials:
as §1

The source made the active and inactive calls. The rule behind the calls is not given here.

Focal adhesion kinase 1 (Homo sapiens), sequence (Q05397 2-1052 limits assumed): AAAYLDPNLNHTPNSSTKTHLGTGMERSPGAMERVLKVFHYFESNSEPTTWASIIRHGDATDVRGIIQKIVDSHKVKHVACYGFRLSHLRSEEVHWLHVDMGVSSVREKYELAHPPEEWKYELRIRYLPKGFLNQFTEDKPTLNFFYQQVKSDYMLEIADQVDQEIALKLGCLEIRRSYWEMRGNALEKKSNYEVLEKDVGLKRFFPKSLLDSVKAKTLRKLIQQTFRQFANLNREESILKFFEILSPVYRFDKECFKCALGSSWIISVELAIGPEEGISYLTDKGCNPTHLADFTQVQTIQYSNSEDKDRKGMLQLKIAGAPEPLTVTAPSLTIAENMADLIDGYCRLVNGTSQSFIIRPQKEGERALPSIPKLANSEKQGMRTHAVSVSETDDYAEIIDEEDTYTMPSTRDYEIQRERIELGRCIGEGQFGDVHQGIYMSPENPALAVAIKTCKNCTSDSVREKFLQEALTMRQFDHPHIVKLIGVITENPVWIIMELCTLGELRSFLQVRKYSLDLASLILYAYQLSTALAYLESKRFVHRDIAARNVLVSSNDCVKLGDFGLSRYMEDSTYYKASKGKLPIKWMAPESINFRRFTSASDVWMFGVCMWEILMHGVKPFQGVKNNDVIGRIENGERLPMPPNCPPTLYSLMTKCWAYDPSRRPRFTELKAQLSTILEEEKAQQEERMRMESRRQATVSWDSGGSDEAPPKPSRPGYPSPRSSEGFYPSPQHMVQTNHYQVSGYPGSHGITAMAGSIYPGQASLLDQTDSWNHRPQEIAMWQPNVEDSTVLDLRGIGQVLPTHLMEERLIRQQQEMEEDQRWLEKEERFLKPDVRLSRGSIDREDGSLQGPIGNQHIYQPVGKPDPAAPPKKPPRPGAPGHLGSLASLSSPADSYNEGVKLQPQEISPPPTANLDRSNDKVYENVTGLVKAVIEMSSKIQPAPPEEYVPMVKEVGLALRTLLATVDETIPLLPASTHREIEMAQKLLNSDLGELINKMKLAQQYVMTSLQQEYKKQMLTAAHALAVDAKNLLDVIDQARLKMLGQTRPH

With `CCCCCCCCCCCCCC(=O)NCCNC(=O)C(C)(C)C(=O)NCC(=O)O`, in the assay on MDA-MB-231 [1], the outcome was inactive. Further, the inhibition entry in the assay on MDA-MB-231 [2] and in the assay on MDA-MB-231 [3] was “Active” throughout. In addition, the outcome in the assay with MDA-MB-231 [4] was Active.
Broadly, the IC50 is the midpoint of a concentration-inhibition curve. Low readings indicate greater potency, high ones weaker potency. Take `CCCCCCCCCCCCCC(=O)NCCNC(=O)C(C)(C)C(=O)NCCO[C@@H]1O[C@H](COC(C)=O)[C@@H](O[C@@H]2O[C@H](COC(C)=O)[C@H](OC(C)=O)[C@H](OC(C)=O)[C@H]2OC(C)=O)[C@H](OC(C)=O)[C@H]1OC(C)=O`: the result with MDA-MB-231 [1] was inactive. The inhibition entry in the assay on MDA-MB-231 [5] and in the assay on MDA-MB-231 [6] was “Dose-dependent effect” each time. Further, in the assay on MDA-MB-231 [7], the IC50 is > 50 µM. Moreover, in the assay with MDA-MB-231 [3], the inhibition result is “Active”. The result with MDA-MB-231 [4] was Active.
`CCCCCCCCCCCCCC(=O)NCCNC(=O)C(C)(C)C(=O)NCCO[C@H]1O[C@H](COC(C)=O)[C@@H](OC(C)=O)[C@H](OC(C)=O)[C@@H]1OC(C)=O`: the Activity entry in the assay with MDA-MB-231 [8] and in the assay with MDA-MB-231 [7] was “Dose-dependent effect” each time. In addition, the result with MDA-MB-231 [1], in the assay on MDA-MB-231 [9] and in the assay with MDA-MB-231 [11] was inactive. Also, the inhibition entry (in the assay with MDA-MB-231 [5]; in the assay with MDA-MB-231 [6]; in [10]) was “Dose-dependent effect” in each case. The molecule further returned an IC50 in the assay with MDA-MB-231 [7] of 11.7 µM. Besides, in the assay on MDA-MB-231 [3], the inhibition result was “Active”. Moreover, the result with MDA-MB-231 [4] was Active.
On to `CCCCCCCCCCCCCC(=O)NCCNC(=O)C(C)(C)C(=O)NCCO[C@@H]1O[C@H](COC(C)=O)[C@H](OC(C)=O)[C@H](OC(C)=O)[C@H]1OC(C)=O`, for which the adhesion % at 30 µM in the assay with MDA-MB-231 [12] is 58%. Besides, the Activity result in the assay with MDA-MB-231 [8] and in the assay on MDA-MB-231 [7] was “Dose-dependent effect” each time. The outcome in the assay on MDA-MB-231 [1], in the assay with MDA-MB-231 [9] and in the assay on MDA-MB-231 [11] was inactive. Moreover, the inhibition result (with MDA-MB-231 [5]; in the assay with MDA-MB-231 [6]; in assay [10]) was “Dose-dependent effect” throughout. For the same molecule, in the assay with MDA-MB-231 [7], the IC50 stood at 11.8 µM. The inhibition result in the assay on MDA-MB-231 [3] is “Active”. Moreover, the outcome with MDA-MB-231 [4] was Active. For the same molecule, the adhesion % at 10 µM with MDA-MB-231 [13] amounted to 79%. In the assay on MDA-MB-231 [14], this molecule registered an adhesion % at 20 µM of 69%.

The values above are taken from ChEMBL document CHEMBL2390849, “Glycosylation enhances the anti-migratory activities of isomalyngamide A analogs” (Eur J Med Chem, 2013).
